# From PMC3050579 (Molecular cell, 2009)
# Where no end group is shown, it is not given here.
# B1: G2BR peptide (Ube2g2 binding region of gp78, amino acids 574-600) (peptide, UniProt Q9UKV5 574-600, looked up)
# peptide: SADERQRMLVQRKDELLQQARKRFLNK
# B2: Ube2g2 (enzyme)
# chain: MAGTALKRLMAEYKQLTLNPPEGIVAGPMNEENFFEWEALIMGPEDTCFEFGVFPAILSFPLDYPLSPPKMRFTCEMFHPNIYPDGRVCISILHAPGDDPMGYESSAERWSPVQSVEKILLSVVSMLAEPNDESGANVDASKMWRDDREQFYKIAKQIVQKSLGL
# How the values were obtained:
# Ube2g2 [1] = target: Ube2g2 (UniProt P60604); test: NMR titration
# Ube2g2 [2] = target: Ube2g2 (UniProt P60604); test: ITC
# Ube2g2 [3] = target: T1, Ube2g2 (Homo sapiens, UniProt P60604); test: Ubiquitin loading of Ube2g2; assay type: biochemical
# T1 sequence (P60604 1-165): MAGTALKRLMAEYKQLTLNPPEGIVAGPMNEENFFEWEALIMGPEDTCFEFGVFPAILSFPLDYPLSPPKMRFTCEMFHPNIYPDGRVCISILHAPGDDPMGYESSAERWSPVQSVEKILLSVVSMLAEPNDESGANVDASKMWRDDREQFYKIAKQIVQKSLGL
# gp78 RING finger = test: Binding of G2BR to gp78 RING finger; design: species or system human; conditions: in the gp78 RING finger:Ube2g2:G2BR complex, separate binding experiments
# Ube2g2 [4] = target: T1, Ube2g2; test: NMR titration of Ube2g2 with G2BR peptides; assay type: binding; conditions: peptide with Ube2g2, 50 mM Tris, 2 mM TCEP, pH 7.5, 25°C
# In short: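 Samples are in 50 mM Tris, 2 mM TCEP, pH 7.5, run at 25°C on 600 and 800 MHz spectrometers with triple-resonance cryoprobes. G2BR peptide is titrated into Ube2g2 and chemical shift perturbations of Ube2g2 resonances are mapped, backed by intermolecular NOESY, to define the binding surface.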
# Ube2g2Δ96-108 [5] = test: Binding of G2BR to Ube2g2Δ96-108
# Ube2g2Δ96-108 [6] = test: Ubiquitin loading of Ube2g2Δ96-108; assay type: biochemical; conditions: Ube2g2Δ96-108, printed 'almost 75%'; 4 μM G2BR, 30°C
# UbcH5B = test: Ubiquitylation by HsHRD1, Trc8 and GST-gp78CΔ577-643 with UbcH5B as E2; assay type: biochemical; conditions: HsHRD1, Trc8 and GST-gp78CΔ577-643, UbcH5B as E2, G2BR added
# In short: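 GST fusions of the HsHRD1 or Trc8 cytoplasmic tails, or of truncated gp78, were bound to glutathione Sepharose. They were incubated 90 min with E1 and the indicated E2, with or without the indicated peptides. Beads were then washed, and bead-bound ubiquitylated material was resolved by SDS-PAGE and immunoblotted with anti-ubiquitin.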
# Ub-GFP-His6 = test: Ubiquitylation of Ub-GFP-His6 by gp78 cytoplasmic domain constructs; assay type: biochemical; conditions: ~500 nM Ub-GFP-His6, Flag-tagged ubiquitin
# In short: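 Purified, bacterially expressed Ub-GFP-His6 (~500 nM) served as substrate for glutathione Sepharose-bound GST-gp78 lacking aa 577-643. Reactions were stopped with 2% SDS (final). After 10 min, samples were diluted to 0.1% SDS with 8 M urea in 50 mM Tris pH 7.4. Substrate was recovered on Ni2+ beads, washed, eluted and resolved by SDS-PAGE. In controls, substrate was added after termination; some reactions ran 60 min.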
# Ube2g2:RING finger = test: Fraction of Ube2g2 bound to gp78 RING finger in discharge reactions; assay type: binding; conditions: 8 μM gp78 RING finger, peptide 4 μM
# GST-gp78CΔ577-643 = test: Autoubiquitylation of GST-gp78CΔ577-643 with Ube2g2; assay type: biochemical, human; conditions: GST-gp78CΔ577-643, bead-bound, Ube2g2, E1; anti-ubiquitin immunoblot
# In short: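 Glutathione Sepharose-bound GST fusion of the gp78 cytoplasmic tail truncated at aa 577, at the start of the G2BR, is incubated 90 min with Ube2g2 and E1, with or without synthetic or recombinant G2BR-derived peptides added in trans. After washing, ubiquitylated bead-bound material is resolved by SDS-PAGE and immunoblotted with anti-ubiquitin.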
# Ube2g2:G2BR complex [7] = target: T2, Ube2g2:G2BR complex (Homo sapiens, UniProt P60604+Q9UKV5); test: NMR titration of Ube2g2:G2BR complex with gp78 RING finger; assay type: binding; conditions: for NMR Exchange timescale: Ube2g2:G2BR complex, pH 7.5, 25°C
# T2 sequence (P60604 1-165): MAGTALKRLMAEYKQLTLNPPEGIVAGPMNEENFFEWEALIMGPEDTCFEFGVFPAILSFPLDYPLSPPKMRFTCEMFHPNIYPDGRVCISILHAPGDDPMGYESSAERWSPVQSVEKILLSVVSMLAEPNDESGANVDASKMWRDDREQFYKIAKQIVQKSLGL
# T2 sequence (Q9UKV5 574-600 partner limits assumed): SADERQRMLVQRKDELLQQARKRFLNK
# In short: (§1)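 Purified gp78 RING finger is titrated into free Ube2g2 or the Ube2g2:G2BR complex in 50 mM Tris, 2 mM TCEP, pH 7.5, at 25°C, using 600 and 800 MHz spectrometers. Shifts of Ube2g2 peaks from free toward bound positions are followed. Kd comes from fitting peak positions against ligand:protein concentration.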
# Ube2g2 [8] = target: T1, Ube2g2; test: ITC of Ube2g2 with G2BR peptides; assay type: binding
# Ube2g2:G2BRΔN complex = Ube2g2:G2BRΔN complex (UniProt P60604); test: NMR titration
# UbcH5C = conditions: ref Brzovic et al., 2006; cited from earlier work
# Ube2g2 [9] = target: B2; test: ITC
# Ube2g2 [10] = target: B2; test: NMR titration
# Ube2g2 [11] = target: B2; test: ITC; remark: listed apart in the source
# Ube2g2 [12] = target: T1, Ube2g2; test: NMR titration of Ube2g2 with gp78 RING finger; assay type: binding; conditions: Ube2g2 without G2BR, pH 7.5, 25°C
# In short: as §1
# Ube2g2:G2BR complex [13] = target: T3, Ube2g2:G2BR complex ( | human, UniProt P60604 1-165; Q9UKV5 574-600); test: NMR titration
# T3 sequence 1: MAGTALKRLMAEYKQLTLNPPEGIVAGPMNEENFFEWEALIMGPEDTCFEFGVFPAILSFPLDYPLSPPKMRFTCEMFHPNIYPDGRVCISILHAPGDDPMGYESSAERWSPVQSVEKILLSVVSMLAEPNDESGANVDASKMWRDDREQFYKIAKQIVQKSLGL
# T3 sequence 2: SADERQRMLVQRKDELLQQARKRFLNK
# Ube2g2 [14] = target: B2; test: NMR titration; remark: listed apart in the source
# Ube2g2:G2BRΔN = test: NMR titration of Ube2g2:G2BRΔN complex with gp78 RING finger; assay type: binding; conditions: Ube2g2 in presence of G2BRΔN, pH 7.5, 25°C
# In short: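 For the NMR titration, samples were in 50 mM Tris, 2 mM TCEP, pH 7.5, at 25°C, on 600 and 800 MHz spectrometers with cryoprobes. gp78 RING finger was added stepwise, and Ube2g2 peak shifts from the free toward the bound position were followed. Kd was obtained by fitting peak positions against ligand:protein concentration ratio.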
# Ube2g2~Ub = Ube2g2~Ub (Homo sapiens, UniProt P60604); test: Discharge of ubiquitin from Ube2g2~Ub; assay type: biochemical; conditions: 8 μM gp78 RING finger, Ub 80 μM, 50 mM Tris pH 7.4, 25°C
# [15] = target: B1; test: NMR titration
molecule,measurement,setting,value
G2BRΔC (peptide),Kd,Ube2g2 [1],192 µM
G2BRΔN (peptide),Kd,Ube2g2 [2],0.74 µM
same,dH,Ube2g2 [2],-2.34 kcal/mol
SADERQRMLVQRKDELLQQARKRFLNK [G2BR],E2 loading with ubiquitin,"Ube2g2 [3]; 12°C, with G2BR",almost no detectable loading
same,effect on rate of E2 loading with ubiquitin,"Ube2g2 [3]; 30°C, 4 μM (saturating) peptide, 100 nM E1, Ub K0, versus Scr, average of two experiments",marked decrease in the rate of E2 loading
same,formation of Ube2g2~Ub,Ube2g2 [3]; in presence of G2BR (discussion),substantial delay in formation of Ube2g2~Ub
same,RING finger - G2BR direct interaction,gp78 RING finger,do not directly interact
same,NMR Exchange timescale,Ube2g2 [4],slow exchange and slow
same,G2BR binding to Ube2g2Δ96-108,Ube2g2Δ96-108 [5],G2BR binding was retained
same,decrease of the G2BR effect on ubiquitin loading by deletion of aa 96-108,Ube2g2Δ96-108 [6],~75%
same,effect on ubiquitylation with UbcH5B,UbcH5B,not increased
same,effect of G2BR on ubiquitylation of Ub-GFP-His6 by GST-gp78CΔ577-643,Ub-GFP-His6,substantially increased
same,Ube2g2 bound (Ube2g2:RING finger),Ube2g2:RING finger,> 50%
same,effect of peptide in trans on ubiquitylation of truncated gp78,GST-gp78CΔ577-643,marked increase in ubiquitylation of truncated gp78
same,increase in affinity between the E2 and RING finger caused by G2BR binding,"Ube2g2:G2BR complex [7]; Ube2g2:G2BR versus Ube2g2, abstract",~ 50 fold
same,ΔG (free energy change),"Ube2g2 [8]; ITC, 25°C",-10.45 kcal/mol
same,ΔH,"Ube2g2 [8]; ITC, 25°C",-56.3(±0.01) kJ mol^-1
same,ΔS,"Ube2g2 [8]; ITC, 25°C",-41.8(±0.04) J K^-1 mol^-1T^-1
same,higher affinity for Ube2g2 of G2BR than of ubiquitin,Ube2g2 [8]; versus ubiquitin (~300 μM),"over 10,000 fold"
gp78 RING finger (aa 313-380) (from UniProt Q9UKV5 313-380) (domain or fragment),Kd,Ube2g2:G2BRΔN complex,29 µM
ubiquitin,Kd,UbcH5C,~300 µM
B1,stoichiometry N,Ube2g2 [9],1
same,Kd,Ube2g2 [10],< 1 µM
same,Kd,Ube2g2 [11],0.021 ± 0.004 µM
same,dH,Ube2g2 [11],-13.456 ± 0.00239 kcal/mol
"gp78 RING finger (aa 313-380) (domain or fragment, human, UniProt Q9UKV5 313-380, looked up) KNYLRVVGNMEARFAVATPEELAVNNDDCAICWDSMQAARKLPCGHLFHNSCLRSWLEQDTSCPTCRM",NMR Exchange timescale,Ube2g2 [12],fast exchange
same,NMR Exchange timescale,Ube2g2 [12]; listed as gp78-RING,fast
same,Kd,Ube2g2:G2BR complex [13],3 ± 1 µM
same,Kd,Ube2g2 [14],144 ± 10 µM
same,Kd,"Ube2g2:G2BRΔN; 50 mM Tris, 2 mM TCEP",29 µM
same,NMR Exchange timescale,Ube2g2:G2BRΔN,fast
same,loss of Ub-bound Ube2g2,Ube2g2~Ub,markedly accelerated
same,NMR Exchange timescale,Ube2g2:G2BR complex [7],fast exchange
same,NMR Exchange timescale,Ube2g2:G2BR complex [7]; listed as gp78-RING,fast
same,decrease of Kd of gp78 RING finger for Ube2g2 in presence of G2BR,Ube2g2:G2BR complex [7]; Ube2g2:G2BR versus Ube2g2,~ 48 fold
B2,stoichiometry N,[15],1
